We go through two compounds from ChEMBL document CHEMBL1154522, “Aryl sulfamates are broad spectrum inactivators of sulfatases: effects on sulfatases from various sources” (Bioorg Med Chem Lett, 2009).

Assay [1] has as its target Arylsulfatase (Pseudomonas aeruginosa (strain ATCC 15692 / PAO1 / 1C / PRS 101 / LMG12228)) (UniProt P51691). Briefly: Inhibition of Pseudomonas aeruginosa recombinant arylsulfatase A expressed in Escherichia coli.
Assay [2] relates to Helix pomatia. Description: Inhibition of Helix pomatia type H1 recombinant sulfatase expressed in Escherichia coli. The essentials:
(§1)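 Snail sulfatase incubated at pH 7 with 0–500 µM 3-nitrophenyl sulfamate; residual activity plotted semi-logarithmically against time, and pseudo-first-order rates replotted against inactivator concentration to fit Ki and kinact (E + I ⇌ E·I → E–P).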

Assay [3] has as its system Patella vulgata. Briefly: Inhibition of Patella vulgata type 5 recombinant sulfatase expressed in Escherichia coli. The method, boiled down: (§2)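 Limpet sulfatase at pH 7 with 0–12.5 mM sulfamate; semi-logarithmic plots of residual activity over time, inactivation rates replotted against concentration to give Ki and kinact.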
In assay [4] the test system is Haliotis corrugata. Description: Inhibition of abalone entrails type 8 recombinant sulfatase expressed in Escherichia coli by fast phase inactivation.
Assay [5] deals with Haliotis corrugata. Briefly: Inhibition of abalone entrails type 8 recombinant sulfatase expressed in Escherichia coli by slow phase inactivation.
For assay [6], the system named is Patella vulgata. Description: Protection against inactivation in Patella vulgata type 5 recombinant sulfatase expressed in Escherichia coli assessed as ratio of residual enzyme activity to initial activity at 1 mM after 20 seconds using 4-nitrophenyl sulfate as substrate. The method, boiled down:
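Limpet sulfatase given 1 mM sulfamate at pH 7 with or without 79 mM 4-nitrophenyl sulfate; residual activity assayed 20 s after inactivator addition, expressed as vres/v0 against an untreated control.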

In assay [7] the test system is Haliotis corrugata. Description: Protection against inactivation in abalone entrails type 8 recombinant sulfatase expressed in Escherichia coli assessed as ratio of residual enzyme activity to initial activity at 0.5 mM after 25 seconds using 4-nitrophenyl sulfate as substrate. The essentials:
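Abalone sulfatase given 0.5 mM sulfamate at pH 7 with or without 30 mM 4-nitrophenyl sulfate; residual activity assayed 25 s after inactivator addition, expressed as vres/v0 against an untreated control.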

The target in assay [8] is Arylsulfatase (Pseudomonas aeruginosa (strain ATCC 15692 / PAO1 / 1C / PRS 101 / LMG12228)) (UniProt P51691). Briefly: Ratio of Kinact to Ki for Pseudomonas aeruginosa recombinant arylsulfatase A expressed in Escherichia coli.
Sequence of Arylsulfatase (Pseudomonas aeruginosa (strain ATCC 15692 / PAO1 / 1C / PRS 101 / LMG12228)) (P51691 whole entry): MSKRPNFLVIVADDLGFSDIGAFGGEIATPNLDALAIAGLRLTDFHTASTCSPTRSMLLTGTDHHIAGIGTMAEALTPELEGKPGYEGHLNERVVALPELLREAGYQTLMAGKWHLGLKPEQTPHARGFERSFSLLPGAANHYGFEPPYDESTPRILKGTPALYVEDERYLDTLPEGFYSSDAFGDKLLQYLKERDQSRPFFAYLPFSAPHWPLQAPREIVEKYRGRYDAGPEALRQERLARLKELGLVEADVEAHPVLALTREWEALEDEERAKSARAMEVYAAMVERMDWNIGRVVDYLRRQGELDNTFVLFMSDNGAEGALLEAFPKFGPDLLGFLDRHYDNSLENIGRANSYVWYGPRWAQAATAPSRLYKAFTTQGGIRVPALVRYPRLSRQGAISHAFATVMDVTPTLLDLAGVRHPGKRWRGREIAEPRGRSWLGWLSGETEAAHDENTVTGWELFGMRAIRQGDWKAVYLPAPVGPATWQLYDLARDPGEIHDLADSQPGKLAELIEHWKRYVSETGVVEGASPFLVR
Assay [9] concerns Helix pomatia. Description: Ratio of Kinact to Ki for Helix pomatia type H1 recombinant sulfatase expressed in Escherichia coli. The method, boiled down: as §1
The test system of assay [10] is Patella vulgata. Description: Ratio of Kinact to Ki for Patella vulgata type 5 recombinant sulfatase expressed in Escherichia coli. The method, boiled down: as §2
The subject of assay [11] is Haliotis corrugata. Briefly: Ratio of Kinact to Ki for abalone entrails type 8 recombinant sulfatase expressed in Escherichia coli by fast phase inactivation.
For assay [12], the system named is Haliotis corrugata. Description: Ratio of Kinact to Ki for abalone entrails type 8 recombinant sulfatase expressed in Escherichia coli by slow phase inactivation.
Assay [13] has as its system Helix pomatia. Description: Activity at Helix pomatia type H1 recombinant sulfatase expressed in Escherichia coli assessed per mg of protein. The method, boiled down:
(§3)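 Hydrolysis of potassium 4-nitrophenyl sulfate followed by release of 4-nitrophenol; Vmax is expressed per mg protein and Km in mM; Vmax/Km is derived from these.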

In assay [14] the test system is Haliotis corrugata. Briefly: Activity at abalone entrails type 8 recombinant sulfatase expressed in Escherichia coli assessed per mg of protein. The essentials:
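Crude limpet or abalone enzyme hydrolysing potassium 4-nitrophenyl sulfate; 4-nitrophenol release read at 410 nm; 10 mM α-cyclodextrin added to raise sensitivity (Δε410 14400 M−1 cm−1 at pH 7); Vmax per mg protein, Km in mM.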

Assay [15] has as its system Helix pomatia. Description: Activity at Helix pomatia type H1 recombinant sulfatase expressed in Escherichia coli. The essentials: as §3
The subject of assay [16] is Patella vulgata. Description: Activity at Patella vulgata type 5 recombinant sulfatase expressed in Escherichia coli.
Assay [17] concerns Haliotis corrugata. Briefly: Activity at abalone entrails type 8 recombinant sulfatase expressed in Escherichia coli.
Assay [18] deals with Arylsulfatase (Pseudomonas aeruginosa (strain ATCC 15692 / PAO1 / 1C / PRS 101 / LMG12228)) (UniProt P51691). Briefly: Ratio of Vmax/Km for Pseudomonas aeruginosa recombinant arylsulfatase A expressed in Escherichia coli. The method, boiled down:
as §3

Assay [19] concerns Helix pomatia. Briefly: Ratio of Vmax/Km for Helix pomatia type H1 recombinant sulfatase expressed in Escherichia coli. The method, boiled down:
as §3

Assay [20] has as its system Haliotis corrugata. Briefly: Ratio of Vmax/Km for abalone entrails type 8 recombinant sulfatase expressed in Escherichia coli.

As for `NS(=O)(=O)Oc1cccc([N+](=O)[O-])c1`, the T1/2 in assay [1] was found to be 11 s; with Helix pomatia [2], 17 s; with Patella vulgata [3], 18 s; in the assay with Haliotis corrugata [4], 10 s; with Haliotis corrugata [5], 257 s. Moreover, the Ratio with Patella vulgata [6] is 0.91; with Haliotis corrugata [7], 1.01; in assay [8], 480 s⁻¹ mM⁻¹; with Helix pomatia [9] it was 1.19 s⁻¹ mM⁻¹; with Patella vulgata [10], 0.038 s⁻¹ mM⁻¹; with Haliotis corrugata [11], 0.043 s⁻¹ mM⁻¹. Also, the Ratio with Haliotis corrugata [12] is 0.0005 s⁻¹ mM⁻¹.
Turning to `O=[N+]([O-])c1ccc(OS(=O)(=O)O)cc1`, the Vmax – broadly, the rate approached at saturating substrate – in the assay on Helix pomatia [13] was found to be 0.319 mmol/min/mg; in the assay with Haliotis corrugata [14], 0.68 mmol/min/mg. The figures for the Km with Helix pomatia [15], in the assay on Patella vulgata [16] and with Haliotis corrugata [17] were 2.03 mM, 10 mM and 10.2 mM, respectively. Moreover, the Vmax/Km in assay [18] came out at 7900; with Helix pomatia [19], 0.157; with Haliotis corrugata [20] it was 0.066.
